Measurements from ChEMBL document CHEMBL4480410, “Targeting the MKK7-JNK (Mitogen-Activated Protein Kinase Kinase 7-c-Jun N-Terminal Kinase) Pathway with Covalent Inhibitors” (J Med Chem, 2019).
Values after ≈ are worked out from the molar mass of the structure shown. Active and inactive are the calls of the source. No cut-off for these calls is given here.

Assays:
[1] = biological target: Epidermal growth factor receptor (Homo sapiens, UniProt P00533); assay: Inhibition of wild type EGFR (unknown origin) by HTRF assay
[2] = biological target: Epidermal growth factor receptor (Homo sapiens, UniProt P00533, L858R/T790M); assay: Inhibition of EGFR L858R/T790M double mutant (unknown origin) by HTRF assay
[3] = Inhibition of N-terminal His-tagged MKK7 beta1 S273D/T275D double mutant (unknown origin) expressed in insect cells using JNK1 K55M mutant as substrate by ADP-Glo assay; design: species or system Homo sapiens
How it was run: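 ADP-Glo luminescence run per supplier protocol. Kinase: MKK7 beta1 (aa 1-462, TEV-cleavable N-terminal His6 tag, S273D/T275D) expressed in Sf9 insect cells, used at 20 nM. Substrate: JNK1 K55M at 5 µM. Compound dispensed acoustically; read on plate reader.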

[4] = biological target: T1, Dual specificity mitogen-activated protein kinase kinase 7 (Homo sapiens) (UniProt O14733); assay: Covalent binding affinity to MKK7 (unknown origin) assessed as formation of covalent bond with Cys218 residues by MS/MS analysis
T1 sequence (whole entry): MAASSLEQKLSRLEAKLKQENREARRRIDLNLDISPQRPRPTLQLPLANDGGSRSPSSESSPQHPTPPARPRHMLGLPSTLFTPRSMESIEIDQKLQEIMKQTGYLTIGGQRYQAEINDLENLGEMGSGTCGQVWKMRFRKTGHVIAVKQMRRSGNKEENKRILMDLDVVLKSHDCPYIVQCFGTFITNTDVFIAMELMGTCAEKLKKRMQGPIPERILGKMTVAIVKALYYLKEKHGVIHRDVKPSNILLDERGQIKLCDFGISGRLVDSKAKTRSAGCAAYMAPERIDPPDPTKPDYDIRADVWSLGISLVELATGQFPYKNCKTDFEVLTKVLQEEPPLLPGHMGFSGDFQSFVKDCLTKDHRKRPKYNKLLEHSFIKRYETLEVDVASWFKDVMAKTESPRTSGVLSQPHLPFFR
How it was run: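 Protein at 1 mg/mL incubated with 2-fold molar excess of compound, 30 min on ice, then denatured and run on 15% SDS gel. Band excised, reduced with 50 mM DTT (1 h, 37 °C), alkylated with 55 mM iodoacetamide (1 h, 20 °C), digested with 0.1 mg/mL trypsin 20 h at 30 °C, acidified with TFA. Analysed by ion-trap MS/MS.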

[5] = Stability in human plasma assessed as compound remaining at 5 uM after 1 hr by LC/MS analysis; assay type: ADME, cell-free; conditions: read-out: Stability
How it was run: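 Compound at 5 µM incubated 1 h at 37 °C in human or mouse plasma; percentage remaining quantified by LC/MS.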

[6] = Apparent permeability across basolateral to apical side in human Caco2 cells at 5 uM after 2 hrs by transwell membrane based assay; assay type: ADME, cell-based, Caco-2; conditions: caco-2, 2 h, 5 µM
How it was run: (§1)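 10 mM DMSO stock diluted to 5 µM final in HBSS pH 7.4; 2 h at 37 °C, 5% CO2 on Caco-2 monolayers grown 21 days on transwell membranes.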

[7] = Apparent permeability across apical to basolateral side in MDCK2-MDR1 cells at 10 uM after 2 hrs by transwell membrane based assay; assay type: ADME, cell-based, Canis lupus familiaris; conditions: dog, MDCK-MDR1
How it was run: (§2)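 Compound at 10 µM in HBSS added to apical or basolateral side of MDCKII-MDR1 monolayer, 2 h at 37 °C. Both sides quantified by LC-MS/MS; Papp A–B or B–A from receiver concentration and volume, time, membrane area and initial donor concentration.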

[8] = Protein binding in mouse plasma at 5 uM after 6 hrs by LC/MS analysis; assay type: ADME, cell-free; conditions: read-out: PPB (converted)
How it was run: (§3)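 Equilibrium dialysis of plasma with compound at 5 µM, 6 h at 37 °C; final compound concentrations determined by LC/MS to give percent bound.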

[9] = Permeability of the compound assessed as drug flux at 500 uM after 16 hrs by PAMPA; assay type: ADME
How it was run: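 10 mM DMSO stock diluted to 500 µM final in 50 mM Hepes pH 7.4 on membrane coated with 10% dioleoylphosphatidylcholine, 0.5% cholesterol in dodecane; 16 h room temperature, wet chamber.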

[10] = Apparent permeability across basolateral to apical side in MDCK2-MDR1 cells at 10 uM after 2 hrs by transwell membrane based assay; assay type: ADME, cell-based, Canis lupus familiaris; conditions: dog, MDCK-MDR1; how it was run: as §2
[11] = Apparent permeability across apical to basolateral side in human Caco2 cells at 5 uM after 2 hrs by transwell membrane based assay; assay type: ADME, cell-based; conditions: Caco-2; how it was run: as §1
[12] = Protein binding in human plasma at 5 uM after 6 hrs by LC/MS analysis; assay type: ADME, cell-free; conditions: read-out: PPB (converted); how it was run: as §3
[13] = Kinetic solubility of the compound in Hepes buffer at pH 7.4 after 90 mins; assay type: physicochemical; conditions: read-out: Kinetic_solubility
How it was run: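 Compound diluted from 10 mM DMSO stock to 500 µM final in 50 mM Hepes, pH 7.4, shaken 90 min at room temperature. Filtered through 0.2 µm PVDF, then OD scanned 250–500 nm in 10 nm steps. Solubility taken from AUC, normalized to a dilution in acetonitrile.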

[14] = biological target: T2, Dual specificity mitogen-activated protein kinase kinase 7 (Mus musculus) (UniProt Q8CE90); assay: Inhibition of MKK7 in mouse DRG cells assessed as reduction in JNK phosphorylation at 1 uM after 2 hrs by Western blot analysis; assay type: cell-based
T2 sequence (whole entry): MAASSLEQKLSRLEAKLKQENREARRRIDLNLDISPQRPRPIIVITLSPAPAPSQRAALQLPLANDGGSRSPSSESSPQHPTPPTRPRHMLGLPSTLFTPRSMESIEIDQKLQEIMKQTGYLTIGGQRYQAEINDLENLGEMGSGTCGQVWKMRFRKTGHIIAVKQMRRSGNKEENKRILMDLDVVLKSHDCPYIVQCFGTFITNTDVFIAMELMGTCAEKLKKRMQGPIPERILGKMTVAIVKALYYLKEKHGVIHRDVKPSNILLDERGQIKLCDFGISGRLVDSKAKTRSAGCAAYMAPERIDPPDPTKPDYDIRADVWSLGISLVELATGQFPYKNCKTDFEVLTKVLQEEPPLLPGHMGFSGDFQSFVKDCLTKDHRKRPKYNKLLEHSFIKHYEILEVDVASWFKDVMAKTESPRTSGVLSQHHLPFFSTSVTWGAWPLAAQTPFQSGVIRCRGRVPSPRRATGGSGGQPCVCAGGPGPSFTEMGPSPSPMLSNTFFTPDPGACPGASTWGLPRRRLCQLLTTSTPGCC
How it was run: (§4)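 Dissociated DRG neurons plated on laminin for 3 h, medium replaced, compound added for a further 2 h. Neurons lysed in RIPA buffer with phosphatase inhibitors. Western blots probed for phospho-cJun, cJun, phospho-JNK and JNK.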

[15] = biological target: T2, Dual specificity mitogen-activated protein kinase kinase 7 (Mus musculus); assay: Inhibition of MKK7 in mouse DRG cells assessed as reduction in cJUN phosphorylation at 1 uM after 2 hrs by Western blot analysis; assay type: cell-based; how it was run: as §4

Sequence of Epidermal growth factor receptor (Homo sapiens, UniProt P00533, L858R/T790M) (P00533 25-1210 T790M/L858R limits assumed): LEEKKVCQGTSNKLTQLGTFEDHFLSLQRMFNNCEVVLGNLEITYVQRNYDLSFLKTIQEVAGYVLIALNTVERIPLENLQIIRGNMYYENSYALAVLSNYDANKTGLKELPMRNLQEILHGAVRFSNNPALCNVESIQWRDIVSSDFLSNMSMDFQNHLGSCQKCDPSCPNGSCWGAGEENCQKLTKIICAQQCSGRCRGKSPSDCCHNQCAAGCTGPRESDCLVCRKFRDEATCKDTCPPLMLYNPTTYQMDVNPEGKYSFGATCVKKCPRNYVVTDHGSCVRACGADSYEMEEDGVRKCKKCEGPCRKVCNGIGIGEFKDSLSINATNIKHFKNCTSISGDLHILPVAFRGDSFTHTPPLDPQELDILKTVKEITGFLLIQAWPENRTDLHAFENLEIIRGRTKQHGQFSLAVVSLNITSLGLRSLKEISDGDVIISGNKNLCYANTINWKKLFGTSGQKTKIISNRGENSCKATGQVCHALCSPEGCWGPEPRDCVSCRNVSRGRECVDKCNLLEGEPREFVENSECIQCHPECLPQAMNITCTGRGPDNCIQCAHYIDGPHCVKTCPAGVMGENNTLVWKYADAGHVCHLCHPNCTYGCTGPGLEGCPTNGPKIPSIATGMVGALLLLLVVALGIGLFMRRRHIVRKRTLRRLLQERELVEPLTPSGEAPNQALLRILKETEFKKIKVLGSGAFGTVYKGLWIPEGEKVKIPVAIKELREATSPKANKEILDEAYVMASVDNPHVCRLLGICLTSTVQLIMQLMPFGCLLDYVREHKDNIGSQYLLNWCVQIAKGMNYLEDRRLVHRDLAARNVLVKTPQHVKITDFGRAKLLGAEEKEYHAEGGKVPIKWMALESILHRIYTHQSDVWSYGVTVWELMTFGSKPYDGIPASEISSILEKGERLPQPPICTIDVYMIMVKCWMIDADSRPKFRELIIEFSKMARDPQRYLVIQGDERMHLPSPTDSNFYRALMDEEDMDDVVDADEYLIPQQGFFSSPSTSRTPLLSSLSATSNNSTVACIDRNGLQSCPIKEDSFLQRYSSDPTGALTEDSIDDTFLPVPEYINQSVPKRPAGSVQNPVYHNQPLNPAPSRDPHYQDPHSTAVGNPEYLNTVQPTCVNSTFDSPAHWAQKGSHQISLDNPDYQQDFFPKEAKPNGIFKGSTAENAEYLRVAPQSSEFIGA
Sequence of Epidermal growth factor receptor (Homo sapiens, UniProt P00533) (P00533 whole entry): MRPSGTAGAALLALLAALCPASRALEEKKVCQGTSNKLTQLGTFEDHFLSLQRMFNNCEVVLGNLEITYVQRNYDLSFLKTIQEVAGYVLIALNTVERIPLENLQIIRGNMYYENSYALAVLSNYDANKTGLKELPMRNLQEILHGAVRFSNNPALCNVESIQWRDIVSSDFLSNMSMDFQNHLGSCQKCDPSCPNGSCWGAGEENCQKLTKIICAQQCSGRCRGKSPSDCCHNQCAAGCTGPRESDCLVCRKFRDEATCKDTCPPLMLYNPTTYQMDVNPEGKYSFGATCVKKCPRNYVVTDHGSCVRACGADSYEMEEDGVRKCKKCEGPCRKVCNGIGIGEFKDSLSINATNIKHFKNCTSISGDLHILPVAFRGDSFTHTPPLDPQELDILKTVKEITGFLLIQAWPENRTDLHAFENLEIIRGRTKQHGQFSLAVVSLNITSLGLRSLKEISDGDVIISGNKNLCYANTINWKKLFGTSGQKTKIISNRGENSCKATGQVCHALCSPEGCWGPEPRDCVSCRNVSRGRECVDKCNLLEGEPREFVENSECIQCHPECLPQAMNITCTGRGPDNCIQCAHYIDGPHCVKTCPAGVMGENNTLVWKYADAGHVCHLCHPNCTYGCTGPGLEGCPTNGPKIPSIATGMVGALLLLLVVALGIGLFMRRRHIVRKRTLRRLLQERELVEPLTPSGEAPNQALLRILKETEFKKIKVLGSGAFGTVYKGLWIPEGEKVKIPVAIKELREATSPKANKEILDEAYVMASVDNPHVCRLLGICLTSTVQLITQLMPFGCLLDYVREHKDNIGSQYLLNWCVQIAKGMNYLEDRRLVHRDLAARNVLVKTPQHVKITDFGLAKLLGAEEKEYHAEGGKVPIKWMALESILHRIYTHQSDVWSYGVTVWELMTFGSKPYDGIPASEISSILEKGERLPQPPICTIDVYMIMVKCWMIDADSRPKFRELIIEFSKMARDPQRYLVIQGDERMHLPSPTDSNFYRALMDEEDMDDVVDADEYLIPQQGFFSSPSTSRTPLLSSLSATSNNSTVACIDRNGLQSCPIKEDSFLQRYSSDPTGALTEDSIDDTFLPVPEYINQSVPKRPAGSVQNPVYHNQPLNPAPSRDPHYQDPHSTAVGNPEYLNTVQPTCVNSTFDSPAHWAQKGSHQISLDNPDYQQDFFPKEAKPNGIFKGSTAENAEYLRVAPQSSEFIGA

SMILES: C=CC(=O)N1CCC[C@@H](n2nc(-c3cn(Cc4nc5ccc(Cl)cn5c4Br)nn3)c3c(N)ncnc32)C1
- IC50 [1]: 85 nM
- IC50 [2]: 104 nM
- IC50 [3]: 669 nM

SMILES: C#Cc1nn([C@@H]2CCCN(C(=O)C=C)C2)c2ncnc(N)c12
- Activity [4]: Active
- IC50 [3]: 40 nM

SMILES: C=CC(=O)N1CCC[C@@H](n2nc(-c3ccc(Oc4ccccc4)cc3)c3c(N)ncnc32)C1 [IBRUTINIB]
- remaining at 1 h, 5 µM [5]: 79.7%
- Papp [6]: 0.9 ×10⁻⁶ cm/s
- Activity [4]: Active
- Papp A→B at 2 h, 10 µM [7]: 22 ×10⁻⁶ cm/s
- fraction unbound at 6 h, 5 µM [8]: 0.011
- permeability [9]: 38%
- Papp B→A at 2 h, 10 µM [10]: 3 ×10⁻⁶ cm/s
- Papp A→B at 2 h, 5 µM [11]: 40 ×10⁻⁶ cm/s
- fraction unbound at 6 h, 5 µM [12]: 0.024
- solubility kinetic at 1.5 h [13]: 36 µM (≈ 15.9 µg/mL)
- IC50 [3]: 78 nM

SMILES: C=CC(=O)N1CCC[C@@H](n2nc(-c3cn(C)c4ccccc34)c3c(N)ncnc32)C1
- IC50 [3]: 302 nM

SMILES: C=CC(=O)N1CCC[C@@H](n2nc(-c3cn(-c4cc(C(F)(F)F)cnc4C#N)nn3)c3c(N)ncnc32)C1
- IC50 [1]: 6 nM
- IC50 [2]: 28 nM
- IC50 [3]: 788 nM

SMILES: CCC(=O)N1CCC[C@@H](n2nc(-c3cn(-c4ccc(C(C)=O)cc4)nn3)c3c(N)ncnc32)C1
- inhibition [14]: inactive
- inhibition [15]: inactive
- IC50 [1]: 649 nM
- IC50 [2]: 677 nM
- IC50 [3]: > 10000 nM
